LMP1 NFkB inh = inhibitors of Epstein-Barr LMP1-induced NF-kappaB reporter | LMP1-induced NF-kappaB luciferase reporter cells, luminescence | inhibition, % at 12.5 µM | actives 0.69% (n = 350,000) | AID 504558; in the data active = inhibition above about 41%; inconclusive = no clear call, values can overlap the other calls
HIF activator = HIF pathway transcriptional activation | U2OS HRE-luciferase reporter, luminescence; normalized: DMSO 0%, desferrioxamine 100% | activation, % at 7.5 µM (by protocol) | actives 0.32% (n = 300,000) | AID 1910;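 active = mean activation of at least 10% of the iron chelator positive control signal, with at least half of replicates also reaching 10%; inconclusive = mean and replicate majority disagree about reaching 10%; inactive = mean and most replicates under 10%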
NR2E3 ag-1 = agonists of human NR2E3 nuclear receptor | Q9Y5X4 | CHO-S Gal4-NCOR/VP16-NR2E3 two-hybrid, luciferase | inhibition of corepressor binding, % at 3.98 µM | actives 0.35% (n = 360,000) | AID 602229;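 active = inhibition above the mean of all tested compounds plus 3 SD, cut at about 70% in these data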;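 note: higher means lower luciferase signal from less NR2E3 corepressor binding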
Target sequence (Q9Y5X4 whole entry, looked up, the tested form may be a part): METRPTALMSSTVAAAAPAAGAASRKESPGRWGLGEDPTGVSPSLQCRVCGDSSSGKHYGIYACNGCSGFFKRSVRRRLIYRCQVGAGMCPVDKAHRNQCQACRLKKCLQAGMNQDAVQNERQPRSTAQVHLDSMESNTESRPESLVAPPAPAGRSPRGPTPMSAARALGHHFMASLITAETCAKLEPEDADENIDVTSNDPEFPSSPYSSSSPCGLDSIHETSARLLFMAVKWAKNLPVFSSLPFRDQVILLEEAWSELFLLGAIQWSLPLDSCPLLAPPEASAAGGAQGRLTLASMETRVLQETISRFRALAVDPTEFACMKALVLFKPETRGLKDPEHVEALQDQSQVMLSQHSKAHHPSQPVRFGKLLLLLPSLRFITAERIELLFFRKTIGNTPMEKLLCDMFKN
TROY NFkB inh = blocks TROY-dependent signaling in reporter cells | inhibition, % at 10 µM | actives 0.98% (n = 360,000) | Q293 LMP1-TROYcd NF-kB luciferase reporter, 4 h;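 active = compounds whose plate-normalised and pattern-corrected inhibition of the luciferase reporter signal at the single screening dose is 50% or more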
NR2E3 ag-2 = NR2E3 (human) agonism | Q9Y5X4 | GST-NR2E3/biotin-RetCOR TR-FRET, 1536-well | inhibition of corepressor binding, % at 4.78 µM | actives 0.12% (n = 320,000);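 active = percent inhibition above the cutoff of mean plus 3 SD of all tested compounds, set per screening campaign, cut at about 20% in these data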
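Format: 1536-well format; test system: GST-NR2E3 and biotin-RetCOR proteins; read-out basis: percent inhibition of TR-FRET ratio; timing: 5 h incubation at 4 °C; detection: time-resolved FRET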
A number is an active result; . = inactive; ? = inconclusive; / = not tested or not shown. In the library only some 2% were active in any assay of this set; here they are far more common.

SMILES	LMP1 NFkB inh	HIF activator	NR2E3 ag-1	TROY NFkB inh	NR2E3 ag-2
O=C(N/N=C/c1ccccc1)C(=O)N/N=C/c1ccccc1	.	.	.	.	.
COc1ccc2c(c1)C(C)=CC(C)(C)N2S(=O)(=O)c1ccc(Br)cc1	.	.	.	.	.
N#Cc1c(-c2ccccc2)nc(SCC(=O)N2c3ccccc3Sc3ccccc32)[nH]c1=O	.	.	.	55	.
Cn1c(=O)[nH]c(=O)c2c1nc(CN1CCOCC1)n2CCCc1ccccc1	84.6	.	.	.	.
COc1ccc(C(=O)/C=C/C(=O)N(CC(=O)NC2CCCCC2)Cc2cccs2)c(O)c1	58.7	.	.	.	.
Cc1nc(-c2cccs2)sc1C(=O)O	.	.	.	.	.
COc1ccc(N(CC(=O)NC2CCCCC2C)S(=O)(=O)c2c(C)nn(C)c2C)cc1 (stereo not drawn)	.	.	.	.	.
C=CCc1c(C)nc(-c2ccccc2)nc1Nc1ccccc1O	.	.	.	.	.
Cc1ccc(NC(=O)CSc2nnc(NC(=O)C(C)C)s2)c(C)c1	63	.	.	.	.
CNc1ccc(/C=C2\CSc3ccccc3C2=O)cc1[N+](=O)[O-]	.	.	.	62	.
O=C(c1cc(-c2ccc3c(c2)OCO3)on1)N1CCN(c2ccccc2)CC1	.	.	.	65	.
COC(=O)c1cccc(NC(=S)NCCC2=CCCCC2)c1	.	.	91.0	.	.
CCN(C(=O)c1ccc(S(=O)(=O)N(C)C)cc1)C(C)C(=O)Nc1ccc(C)cc1 (stereo not drawn)	.	.	.	.	.
O=C(Nc1ccc2nc3n(c(=O)c2c1)CCCCC3)c1cc([N+](=O)[O-])ccc1F	.	.	.	85.5	.
CC(NC(=O)CSc1ncn[nH]1)c1ccc(Cl)cc1Cl (stereo not drawn)	.	.	.	.	/
Cc1ccc(Nc2ccncc2S(N)(=O)=O)cc1	/	.	.	.	.
Cc1cc(O)c(C(C)C)cc1NC(=O)Nc1ccc([N+](=O)[O-])cc1	.	/	.	.	/
O=C(C1=C(O)C(=O)N(CC2CCCO2)C1c1ccccc1Cl)c1ccco1 (stereo not drawn)	.	.	.	.	.
CC1Cc2nc(SCC(=O)N3CCN(c4ccccc4)CC3)n(C)c(=O)c2S1 (stereo not drawn)	77	.	.	.	.
COC(=O)CSc1ncccc1-c1nc2ccccc2[nH]1	.	.	.	.	.
CC1(C(=O)NS(=O)(=O)c2ccc(F)cc2F)CCN1C(=O)c1cccc(F)c1 (stereo not drawn)	/	/	.	.	/
S=C(N/N=C/c1ccc2ncccc2c1)Nc1cccnc1	55	.	.	.	.
COc1ccc(NC(=O)N(C)C[C@H]2OCc3cn(nn3)CCCC(=O)N([C@@H](C)CO)C[C@@H]2C)cc1	.	/	.	.	/
CCOC(=O)c1c(O)c2cc(Cl)ccc2n(CC)c1=O	/	.	.	.	.
CN1CCN(C(=O)COCc2cc(-c3ccc4c(c3)OCO4)on2)CC1	.	.	.	.	.
SMILES	LMP1 NFkB inh	HIF activator	NR2E3 ag-1	TROY NFkB inh	NR2E3 ag-2
Cc1cccc(NC(=O)CSc2nncn2N)c1C	.	/	.	.	/
CC(C)n1cnc2c(Nc3cccc(Cl)c3)nc(NCCCO)nc21	.	.	.	.	.
Cc1cc(/C=C2\SC(=S)NC2=O)c(C)[nH]1	.	.	.	.	.
CCOc1ccc(S(=O)(=O)N(C)c2ccc(OCC(=O)NCc3ccc(C(=O)OC)cc3)cc2)cc1	.	.	.	.	.
CSc1ccc(Cl)c(C(=O)Nc2cc(S(=O)(=O)N3CCOCC3)ccc2N2CCOCC2)c1	.	/	.	.	/
CCOc1cc(/C=N/NC(=O)c2c(-c3ccccc3)noc2C)ccc1O	.	100	.	.	.
O=C(NC1CC1)c1ccc(NC(=O)C2CCC2)cc1	.	/	.	.	/
CC1CCN(Cc2c(C(=O)N/N=C/c3cc(Br)ccc3O)nnn2-c2nonc2N)CC1	49.1	53.4	.	.	.
COc1ccc(N2C3=[N+](CC2(C)O)c2ccccc2CC3)cc1 (stereo not drawn)	69	.	.	.	.
CCC(C)(C)NC(=O)C(c1cccc(OC)c1)N(C(=O)CNC(=O)c1cccs1)c1cccnc1 (stereo not drawn)	.	.	.	.	.
COc1cc(CCC(=O)OCC(=O)N2CCc3ccccc32)cc(OC)c1OC	.	.	.	.	.
COc1ccc(C2CCc3cc4c(cc3C2=NOC(C)=O)OCO4)cc1OC (stereo not drawn)	.	/	.	.	/
Cc1cccc(OCc2nc(-c3ccccn3)n[nH]2)c1	.	.	.	61.1	.
COc1cc(S(=O)(=O)NCc2cccnc2)c(OC)cc1Br	.	.	.	50	.
c1ccc(CSc2ncnc3sccc23)cc1	.	.	.	.	.
COc1ccc(N=Nc2ccc3ccccc3c2)c(O)c1	.	.	.	63	.
CC(=O)OC1(C(C)=O)CCC2C3CC(Cl)C4=CC(=O)CCC4(C)C3CCC21C (stereo not drawn)	.	/	.	.	/
COc1ccc(S(=O)(=O)N2CCN(Cc3cccs3)CC2)cc1OC	.	/	.	.	/
Cc1ccc(C(=O)NCCn2cc(SCC(=O)N3CCOCC3)c3ccccc32)cc1	.	.	.	78	.
C/C(=C\c1ccccc1F)C(=O)c1c(C)cc(C)[nH]c1=O	.	.	.	.	.
Clc1cncc(Cl)c1N/N=C/c1ccncc1	.	.	.	63.0	.
C[C@H](NC(=O)c1nc[nH]c1C(=O)NCc1ccc(CNC(=O)OC(C)(C)C)cc1)C(=O)OCc1ccccc1	.	/	.	57	/
COc1ccc(-c2cc(C(=O)N3CCCC3)no2)cc1	50	.	.	59	.
COc1ccc(Cn2c(O)c(C=Nc3ccc(OC)cc3)c3ccccc3c2=O)cc1	.	.	.	.	.
O=C(CSc1nnnn1-c1ccccc1Cl)Nc1ccc2c(c1)OCCO2	.	.	.	54	.
SMILES	LMP1 NFkB inh	HIF activator	NR2E3 ag-1	TROY NFkB inh	NR2E3 ag-2
O=c1c(=NNc2ccccc2Cl)c(=O)c2ccccc12	.	/	.	67	/
Clc1ccc(-n2nnnc2Sc2ncnc3sccc23)cc1	51.5	.	.	69.7	.
O=C(OCc1nc2ccccc2s1)[C@@H]1CCCN1S(=O)(=O)c1ccccc1F	77	.	.	.	.
CC(CC(=O)N1CCc2ccccc21)S(=O)(=O)c1ccc2c(c1)NC(=O)CO2 (stereo not drawn)	.	.	.	.	.
CCn1c(NC(=O)c2ccc(C)cc2)c2ccccc2nc1=O	79.2	.	.	.	.
O=C(c1cc(-c2ccc(Cl)c(Cl)c2)on1)N1CCOCC1	.	.	.	.	.
CC1=CC(=C(C#N)c2nc3ccccc3s2)C=C(C)N1c1ccc(F)cc1	.	.	.	.	.

High-throughput results as filed in PubChem.
